Results: ChEMBL document CHEMBL1139344, “Antagonists of the human A(2A) adenosine receptor. 4. Design, synthesis, and preclinical evaluation of 7-aryltriazolo[4,5-d]pyrimidines” (J Med Chem, 2009)
pKi: −log10 of the molar value. Values after ≈ are worked out from the molar mass of the structure shown. Each block holds one compound with its values, some of them ahead of it. Active and inactive are the calls of the source. The calls are words filed in the database; no cut-off is given here.

Experiments:
Rattus norvegicus = assay: Reversal of haloperidol-induced hypolocomotion in Sprague-Dawley rat assessed as time spent for locomotor activity at 30 mg/kg, po administered 120 mins prior and measured for 60 mins; format: functional, organism-based; design: dose 30 mg/kg
[1] = Aqueous solubility in phosphate buffered saline; format: physicochemical
Adenosine receptor A1 = molecular target: T1, Adenosine receptor A1 (Homo sapiens, UniProt P30542); assay: Displacement of radioligand from human recombinant adenosine A1 receptor at 21 degC after 90 mins by cell-based microplate scintillation counting
T1 sequence (P30542 whole entry): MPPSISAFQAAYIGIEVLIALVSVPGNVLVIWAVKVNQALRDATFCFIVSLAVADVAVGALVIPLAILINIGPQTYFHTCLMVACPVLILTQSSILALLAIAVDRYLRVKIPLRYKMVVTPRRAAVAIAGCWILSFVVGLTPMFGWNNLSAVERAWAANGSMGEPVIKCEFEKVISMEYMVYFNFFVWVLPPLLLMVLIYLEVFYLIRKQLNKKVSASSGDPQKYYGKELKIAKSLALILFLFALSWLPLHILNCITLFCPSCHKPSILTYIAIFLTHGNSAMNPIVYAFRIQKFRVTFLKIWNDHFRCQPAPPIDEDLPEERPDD

Mus musculus [2] = assay: Reversal of haloperidol-induced hypolocomotion in TO mouse assessed as time spent for locomotor activity at 30 mg/kg, po administered 15 mins prior and measured for 60 mins; format: functional, organism-based; design: dose 30 mg/kg
Liver microsomes = assay: Metabolic stability in rat liver microsomes after 30 mins; format: ADME, Microsome; conditions: 0.5 h
Procedure, shortened: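 Turnover by rodent liver microsomes measured as percent turnover after 30 min.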

Homo sapiens [3] = species on record: Homo sapiens; assay: Selectivity for human recombinant adenosine A2A receptor over human recombinant adenosine A2B receptor by cell-based assay
Adenosine receptor A3 = molecular target: T2, Adenosine receptor A3 (Homo sapiens, UniProt P0DMS8); assay: Displacement of radioligand from human recombinant adenosine A3 receptor at 21 degC after 60 mins by cell-based microplate scintillation counting
T2 sequence (P0DMS8 whole entry): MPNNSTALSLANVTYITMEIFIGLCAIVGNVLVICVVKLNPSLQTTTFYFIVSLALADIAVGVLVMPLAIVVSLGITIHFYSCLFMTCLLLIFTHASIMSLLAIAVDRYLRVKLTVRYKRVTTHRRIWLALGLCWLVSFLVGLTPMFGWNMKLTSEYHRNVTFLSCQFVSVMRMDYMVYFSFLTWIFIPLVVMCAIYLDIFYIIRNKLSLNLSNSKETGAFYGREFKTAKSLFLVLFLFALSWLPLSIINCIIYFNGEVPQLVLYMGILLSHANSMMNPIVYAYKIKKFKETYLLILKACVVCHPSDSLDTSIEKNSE

Adenosine receptor A2a [4] = molecular target: T3, Adenosine receptor A2a (Homo sapiens, UniProt P29274); assay: Displacement of radioligand from human recombinant adenosine A2A receptor at 21 degC after 90 mins by cell-based microplate scintillation counting
Homo sapiens [5] = species on record: Homo sapiens; assay: Selectivity for human recombinant adenosine A2A receptor over human recombinant adenosine A1 receptor by cell-based assay
Adenosine receptor A2b = molecular target: T4, Adenosine receptor A2b (Homo sapiens, UniProt P29275); assay: Displacement of radioligand from human recombinant adenosine A2B receptor at 21 degC after 60 mins by cell-based microplate scintillation counting
T4 sequence (P29275 whole entry): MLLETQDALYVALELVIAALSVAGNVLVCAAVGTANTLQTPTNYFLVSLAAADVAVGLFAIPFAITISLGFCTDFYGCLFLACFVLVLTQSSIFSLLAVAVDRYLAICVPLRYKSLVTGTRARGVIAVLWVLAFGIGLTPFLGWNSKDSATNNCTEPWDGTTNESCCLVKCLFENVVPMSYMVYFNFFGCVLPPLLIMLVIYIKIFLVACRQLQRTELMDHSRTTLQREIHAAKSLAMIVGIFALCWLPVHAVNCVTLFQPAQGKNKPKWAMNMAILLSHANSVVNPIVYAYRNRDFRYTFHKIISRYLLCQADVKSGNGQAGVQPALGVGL

Homo sapiens [6] = species on record: Homo sapiens; assay: Selectivity for human recombinant adenosine A2A receptor over human recombinant adenosine A3 receptor by cell-based assay
[7] = molecular target: T5, Adenosine receptor A1 (Homo sapiens) (UniProt P30542); conditions: CHO-K1
T5 sequence (whole entry): T1 sequence (P30542 whole entry)

Adenosine receptor A2a [8] = molecular target: T3, Adenosine receptor A2a; conditions: CHO-K1
Mus musculus [9] = assay: Increase in locomotor activity in mouse at 100 mg/kg administered for 4 days; format: functional, organism-based; design: dose 100 mg/kg
[10] = molecular target: T6, Adenosine receptor A2b (Homo sapiens) (UniProt P29275); conditions: CHO-K1
T6 sequence (whole entry): T4 sequence (P29275 whole entry)

[11] = molecular target: T7, Adenosine receptor A3 (Homo sapiens) (UniProt P0DMS8); conditions: CHO-K1
T7 sequence (whole entry): T2 sequence (P0DMS8 whole entry)

Brain = assay: Drug uptake in Sprague-Dawley rat brain at 2 mg/kg, iv; format: ADME, organism-based; design: dose 2 mg/kg, route intravenous; conditions: in vivo
Procedure, shortened: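 Male Sprague-Dawley rats dosed intravenously at 2 mg kg^-1; brain uptake calculated as brain/plasma AUClast ratio.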

[12] = Half life in Sprague-Dawley rat at 2 mg/kg, iv; format: ADME, organism-based; design: dose 2 mg/kg, route intravenous; conditions: in vivo
Mus musculus [13] = assay: Toxicity in mouse at 100 mg/kg administered for 4 days; format: organism-based; design: dose 100 mg/kg; conditions: in vivo, 96 h
[14] = Tmax in Sprague-Dawley rat at 2 mg/kg, iv; format: ADME, organism-based; design: dose 2 mg/kg, route intravenous; conditions: in vivo
[15] = molecular target: Voltage-gated inwardly rectifying potassium channel KCNH2 (Homo sapiens, UniProt Q12809); assay: Binding affinity to human ERG at 30 uM by patch clamp technique
Procedure, shortened: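 hERG potassium channel examined by patch clamp at concentrations up to 30 µM, the maximal concentration reached in the protocol; response compared with vehicle alone.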

[16] = Apparent permeability across human Caco-2 cell membrane; format: ADME, cell-based; conditions: read-out: permeability
[17] = Oral bioavailability in Sprague-Dawley rat; format: ADME, organism-based; conditions: in vivo

T3 sequence (P29274 whole entry): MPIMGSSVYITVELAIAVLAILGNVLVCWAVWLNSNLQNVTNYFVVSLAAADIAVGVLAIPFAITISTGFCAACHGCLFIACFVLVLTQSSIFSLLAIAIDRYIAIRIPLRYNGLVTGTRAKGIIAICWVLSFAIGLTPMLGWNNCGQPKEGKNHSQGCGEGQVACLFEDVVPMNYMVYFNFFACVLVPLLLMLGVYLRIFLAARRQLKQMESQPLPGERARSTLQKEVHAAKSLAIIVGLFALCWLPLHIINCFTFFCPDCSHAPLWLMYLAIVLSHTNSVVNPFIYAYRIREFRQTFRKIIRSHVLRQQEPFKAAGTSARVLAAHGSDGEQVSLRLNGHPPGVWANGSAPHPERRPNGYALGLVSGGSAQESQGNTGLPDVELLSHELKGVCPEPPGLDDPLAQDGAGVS
Voltage-gated inwardly rectifying potassium channel KCNH2, sequence (Q12809 whole entry): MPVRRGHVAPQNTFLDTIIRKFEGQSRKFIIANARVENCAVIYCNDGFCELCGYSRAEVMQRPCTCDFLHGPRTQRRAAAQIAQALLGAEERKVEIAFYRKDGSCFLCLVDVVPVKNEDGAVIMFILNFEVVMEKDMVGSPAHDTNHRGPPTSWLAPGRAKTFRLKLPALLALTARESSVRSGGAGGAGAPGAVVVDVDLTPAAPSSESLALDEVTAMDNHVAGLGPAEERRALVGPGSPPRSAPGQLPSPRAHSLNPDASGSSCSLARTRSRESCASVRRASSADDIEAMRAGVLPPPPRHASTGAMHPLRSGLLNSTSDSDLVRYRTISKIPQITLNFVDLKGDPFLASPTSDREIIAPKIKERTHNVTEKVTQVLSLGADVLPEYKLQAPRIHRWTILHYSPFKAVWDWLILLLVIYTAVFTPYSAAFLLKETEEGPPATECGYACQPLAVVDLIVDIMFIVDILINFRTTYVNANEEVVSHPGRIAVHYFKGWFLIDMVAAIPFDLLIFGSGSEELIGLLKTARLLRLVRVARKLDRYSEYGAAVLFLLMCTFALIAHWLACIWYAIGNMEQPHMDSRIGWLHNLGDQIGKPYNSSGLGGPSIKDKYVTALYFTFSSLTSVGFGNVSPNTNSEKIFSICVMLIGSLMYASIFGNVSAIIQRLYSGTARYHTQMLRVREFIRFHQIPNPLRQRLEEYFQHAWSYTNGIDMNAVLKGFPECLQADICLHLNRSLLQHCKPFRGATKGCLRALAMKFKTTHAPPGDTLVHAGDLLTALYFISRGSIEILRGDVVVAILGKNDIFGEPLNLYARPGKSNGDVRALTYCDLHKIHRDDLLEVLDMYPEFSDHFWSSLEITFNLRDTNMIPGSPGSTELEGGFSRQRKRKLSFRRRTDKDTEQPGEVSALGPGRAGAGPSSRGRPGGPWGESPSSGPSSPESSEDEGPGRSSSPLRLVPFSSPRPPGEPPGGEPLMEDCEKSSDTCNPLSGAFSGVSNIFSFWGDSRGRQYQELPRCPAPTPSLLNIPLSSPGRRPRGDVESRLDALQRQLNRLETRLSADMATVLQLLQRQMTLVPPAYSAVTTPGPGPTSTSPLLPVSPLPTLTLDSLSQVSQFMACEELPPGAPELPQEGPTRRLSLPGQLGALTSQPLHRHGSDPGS

solubility [1]: 30 µM (≈ 9.85 µg/mL) | pKi (Adenosine receptor A1): 6.93 | Stability (Liver microsomes): Stable | pKi (Adenosine receptor A3): 5.93 | pKi (Adenosine receptor A2a [4]): 8.70 | pKi (Adenosine receptor A2b): 6.65
Structure (SMILES): Nc1nc(-c2ccco2)c2nnn(Cc3ccc(F)cc3F)c2n1
Activity (Rattus norvegicus): inactive | Activity (Mus musculus [2]): inactive | fold change (FC) (Homo sapiens [3]): > 50 | fold change (FC) (Homo sapiens [5]): > 50 | fold change (FC) (Homo sapiens [6]): > 50

KA [7]: 95 nM | KA (Adenosine receptor A2a [8]): 0.58 nM | KA [10]: 31 nM | KA [11]: 1500 nM
Structure (SMILES): Cc1cc(Cn2nnc3c(-c4ccco4)nc(N)nc32)ccc1N
Activity (Mus musculus [9]): Active

Drug uptake (Brain): 57% | half-life [12]: 2 h | Tmax [14]: 0.5 h | Papp [16]: 110 nm/s | bioavailability [17]: 35%
Structure (SMILES): Cc1cc(Cn2nnc3c(-c4ccco4)nc(N)nc32)ccc1N [VIPADENANT]
Activity (Mus musculus [13]): Non-toxic | Activity [15]: Not Active
